High-throughput results: PubChem, Broad Institute
Compounds with a hit are over-represented: about 2.1% of the library has one in this group of screens.
MLL AF4-AF9 inh – blocks AF4 peptide binding to human AF9; AlphaScreen, biotin-AF4 peptide binding to FLAG-AF9; inhibition, % at 10 µM; 350,000 tested, 0.47% active; AID 651704;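 active = every replicate reaching a set inhibition limit, whatever the replicate mean, cut at about 25% in these data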
PDI turbidity – blocks human protein disulfide isomerase activity | inhibition, % at 10 µM | AID 588391 | PDI insulin aggregation turbidity, A650, 90 min | 350,000 tested, 0.052% active | P07237;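 active = mean inhibition across replicates of 30% or more, whatever share of single replicates reach that level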
ARNT-TACC3 inh – disruptors of human ARNT/TACC3 interaction; AlphaScreen His-ARNT PAS-B/GST-TACC3 binding, luminescence; TACC3 fragment carries E629A point mutation; inhibition, % at 9.99 µM; 390,000 tested, 0.66% active; AID 623870;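 active = mean inhibition of replicates at least 50% and at least half of replicates each reaching 50%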
FGF22 binding – FGF22 (human) thermal shift binding. Q9HCT0. recombinant FGF22 thermal shift, SYPRO orange fluorescence; percent of sucrose octasulfate shift, DMSO zero. activity (Tm shift, normalised), % at 9.99 µM. 340,000 tested, 1.5% active. AID 651658;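 active = mean Tm shift, scaled 0 neutral to 100 positive control, at about 1.3% or above, every replicate too, limit read from the data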
ERp5 inh – inhibitors of human ERp5 | AID 651711 | 350,000 tested, 0.05% active | Q15084 | inhibition, % at 9.99 µM | ERp5 insulin aggregation, absorbance 650 nm, 90 min;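 active = mean replicate inhibition above about 25%, with every replicate also reaching it, limit read from the data, passing the limit was not always enough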
Target sequence (Q15084 whole entry, looked up): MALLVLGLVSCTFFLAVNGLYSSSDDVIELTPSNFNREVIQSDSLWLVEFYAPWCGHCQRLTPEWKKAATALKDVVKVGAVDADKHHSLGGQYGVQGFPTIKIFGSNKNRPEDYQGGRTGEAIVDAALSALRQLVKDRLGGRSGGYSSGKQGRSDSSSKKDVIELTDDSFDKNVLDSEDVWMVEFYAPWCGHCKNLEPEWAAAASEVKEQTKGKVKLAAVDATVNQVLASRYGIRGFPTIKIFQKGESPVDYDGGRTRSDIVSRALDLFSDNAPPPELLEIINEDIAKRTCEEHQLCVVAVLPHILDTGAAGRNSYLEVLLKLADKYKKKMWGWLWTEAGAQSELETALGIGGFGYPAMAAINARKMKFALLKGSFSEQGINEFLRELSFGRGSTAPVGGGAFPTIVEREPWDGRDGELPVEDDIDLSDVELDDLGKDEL
FN deposition inh – fibronectin deposition inhibition. AH1F fibroblasts, Alexa488-fibronectin deposition fluorescence, overnight. inhibition, % at 12.6 µM. 350,000 tested, 0.086% active. AID 743247;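 active = mean inhibition across replicates of 30% or more, regardless of how many single replicates reach that level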
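Assay system: AH1F fibroblasts assembling fluorescent fibronectin matrix; Amount: 10000 AH1F cells per well; Buffer or medium: DMEM, 2% serum; Probe or stimulus: Alexa488-fibronectin, 24 nM final in well; Doses: single compound dose, delivered by pin transfer; Incubation: 1 h adhesion, overnight exposure; Measured by: fluorescence 485/525 nm; Read-out: fibronectin deposition inhibition.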
Of the large screens only hits and unclear results are named; the others gave an inactive call; ! = not active in a repeat.

CC1=C(C(=O)OC(C)C)C(c2ccc(Cl)cc2)n2c(sc(=Cc3ccc(OCC(=O)O)cc3)c2=O)=N1 (centres undefined)	MLL AF4-AF9 inh inconclusive, FGF22 binding 4.2 (no result: ARNT-TACC3 inh)
Cc1ccc(NC(=O)Cc2c(F)cccc2Cl)cc1S(=O)(=O)N1CCOCC1	none
COc1ccc(S(=O)(=O)Nc2cccc(-n3cnnn3)c2)cc1	none
CCCCNC(=O)Cc1ccc(Br)cc1	FGF22 binding 43.7
Cc1cccn2c(=O)c(C=O)c(Sc3ncccn3)nc12	FGF22 binding 43.3
CN(C)CC(=O)N[C@H]1CC[C@H](CCn2cc(CN(C)C)nn2)O[C@@H]1CO	none (no result: PDI turbidity, FN deposition inh)
Oc1ccc(Cc2ccccc2)c2cccnc12	MLL AF4-AF9 inh 57 (no result: ARNT-TACC3 inh)
Cc1ncsc1C(=O)Nc1nc2c(s1)CCCC2	none (no result: FN deposition inh)
O=c1c2c(-c3ccccc3)csc2nc2c3ccccc3c(NCCN3CCOCC3)nn12	ARNT-TACC3 inh 74
Cc1ccc(S(=O)(=O)NNC(=O)C(=O)NNc2ccccn2)cc1	ARNT-TACC3 inh 63.3 (no result: MLL AF4-AF9 inh, FGF22 binding, ERp5 inh, FN deposition inh)
Cc1noc(C)c1NC(=O)N(C)C[C@H]1Oc2c(NS(=O)(=O)c3ccc(Cl)cc3)cccc2C(=O)N([C@@H](C)CO)C[C@H]1C	none (no result: PDI turbidity)
C=CCOc1ccc(C[C@H](N)C(=O)NC[C@H]2O[C@@H](n3ccc(N)nc3=O)[C@H](O)[C@@H]2O)cc1	FGF22 binding 43.3 (no result: ARNT-TACC3 inh)
O=C(Cc1ccc([N+](=O)[O-])cc1)c1ccccc1	none
CC(=O)N/N=C/c1cc(C)n(-c2ccc(Br)cc2)c1C	none
CCCC(O)(c1ccc(Cl)cc1)C(CN1CCOCC1)c1ccccc1 (centres undefined)	ARNT-TACC3 inh 46
c1ccc(-c2csc(-n3cccn3)n2)cc1	FGF22 binding 43 (no result: FN deposition inh)
C[C@H](NC(=O)C[C@@H]1C[C@@H]2c3cc(NC(=O)CC4CC4)ccc3O[C@@H]2[C@@H](CO)O1)c1ccccc1	none (no result: PDI turbidity)
CCn1nccc1C(=O)Nc1ccccc1OC	none
C[C@H](CO)N1C[C@H](C)[C@H](CN(C)C(=O)Nc2ccc3c(c2)OCO3)Oc2c(NC(=O)c3cnccn3)cccc2C1=O	none (no result: PDI turbidity)
CN(C)CCNC(=O)c1coc(=O)c(Br)c1	none (no result: MLL AF4-AF9 inh, FGF22 binding, ERp5 inh, FN deposition inh)
CC(=O)CCC(=O)OCC(=O)Nc1ccc(SC(F)F)cc1	FGF22 binding 43
CNC[C@@H]1OCCCC[C@H](C)Oc2ccc(NC(=O)NC(C)C)cc2C(=O)N([C@H](C)CO)C[C@H]1C	none (no result: PDI turbidity)
C#CCOc1ccc(/C=N/NC(=O)c2cccnc2)cc1OCC	none
Cc1ccc(S(=O)(=O)NNC(=O)C(O)(c2ccccc2)c2ccccc2)cc1	none
CCOC(=O)c1ccc(Oc2cn[nH]c2-c2ccc(O)cc2O)cc1	none (no result: FGF22 binding)
COc1ccc(/C=C2\CN(Cc3ccccc3)C/C(=C\c3ccc(OC)c(O)c3)C2=O)cc1O	PDI turbidity 54.5
C/C=C/c1ccc2c(c1)O[C@H](CN(C)C(C)=O)[C@@H](C)CN([C@@H](C)CO)S2(=O)=O	none (no result: PDI turbidity)
C[C@@H]1CN([C@H](C)CO)C(=O)Cc2cc(NC(=O)c3ccncc3)ccc2O[C@@H]1CN(C)S(=O)(=O)c1ccccc1	none (no result: PDI turbidity)
Cc1ccc(S(=O)(=O)NCCC(=O)Nc2ccc(Cl)c(Cl)c2)cc1C	FGF22 binding 47
